Source: PubChem (Sanford-Burnham Center for Chemical Genomics)
SENP8 block-1: human SENP8 protease inhibitors, primary screen, biochemical, fluorescence, Nedd8 protein substrate, uHTS; recombinant SENP8; Sentrin-specific protease 8 (Homo sapiens), Q96LD8; actives 0.64% (n = 360,000); inhibition, % at 20 µM; in the data active = inhibition mostly above about 40%, no sharp cut-off; inactive = mostly below about 27%
SENP1 FRET inh: human SENP1 catalytic domain inhibitors, primary screen, biochemical, FRET, uHTS; Sentrin-specific protease 1 (Homo sapiens), Q9P0U3; recombinant SENP1 catalytic domain, CyPet-SUMO1-YPet FRET cleavage; inhibition, % at 10 µM; AID 624204, 2012; actives 0.21% (n = 360,000);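 active = inhibition at least 30% at 10 µM, raw YFP signal under a set limit, fluorescence ratio 0.5 to 1.5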;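 also: 0% = enzyme with DMSO and 100% = no enzyme wells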
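Assay system: hSENP1 catalytic domain, recombinant. Amount: SENP1 enzyme, 20 pM final. Schedule: 50 min reaction, RT, dark. Technique: FRET, CFP and YFP emission. Control set: no-enzyme wells low, DMSO-plus-enzyme wells high control.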
SENP8 block-2: SENP8 protease inhibitors, primary screen, biochemical, luminescence | inhibition, % at 10 µM | Sentrin-specific protease 8 (Homo sapiens), Q96LD8 | purified SENP8, Z-RLRGG-aminoluciferin cleavage | actives 1.2% (n = 330,000); in the data active = inhibition above about 50%
SENP7 inh: SENP7 protease inhibitors, primary screen, biochemical, luminescence, uHTS; Sentrin-specific protease 7 (Homo sapiens), Q9BQF6; recombinant SENP7, Z-RLRGG-aminoluciferin luminescence, 40 min; inhibition, % at 5 µM; actives 1.5% (n = 330,000); AID 434973, 2010;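 active = inhibition above about 50% at the single test dose, limit read from the data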;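 also: plate controls were DMSO with enzyme for no effect and no enzyme buffer wells for full effect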
SENP6 block: SENP6 protease inhibitors, primary screen, biochemical, luminescence, uHTS | AID 2599, 2010 | Sentrin-specific protease 6 (Homo sapiens), Q9GZR1 | Recombinant SENP6 catalytic domain, aminoluciferin luminescence | actives 1.8% (n = 330,000) | inhibition, % at 10 µM;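 active = inhibition above about 50% at the single tested dose, limit read from the data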;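 also: plate controls were DMSO wells with enzyme for no effect and DMSO wells lacking enzyme for full effect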
Target sequence (Q9GZR1 628-1112 limits assumed): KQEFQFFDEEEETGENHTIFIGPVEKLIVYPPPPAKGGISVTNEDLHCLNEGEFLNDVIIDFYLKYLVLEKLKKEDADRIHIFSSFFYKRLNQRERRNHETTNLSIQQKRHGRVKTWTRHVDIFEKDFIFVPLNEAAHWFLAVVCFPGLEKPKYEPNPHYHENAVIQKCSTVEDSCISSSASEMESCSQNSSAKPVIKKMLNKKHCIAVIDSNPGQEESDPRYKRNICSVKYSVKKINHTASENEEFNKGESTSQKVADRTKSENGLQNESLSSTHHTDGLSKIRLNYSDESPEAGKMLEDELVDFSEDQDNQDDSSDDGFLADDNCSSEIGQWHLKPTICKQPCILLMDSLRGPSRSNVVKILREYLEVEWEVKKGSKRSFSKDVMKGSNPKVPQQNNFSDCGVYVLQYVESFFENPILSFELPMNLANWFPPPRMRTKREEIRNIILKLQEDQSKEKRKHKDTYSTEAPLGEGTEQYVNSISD
SENP8 confirm: SENP8 protease inhibitors, retest, confirmation, biochemical, luminescence, single concentration. shares compounds with SENP7 inh. Recombinant SENP8, Z-RLRGG-aminoluciferin luminescence, 60 min. inhibition, % at 12.5 µM. actives 40% (n = 6,200). AID 488912, 2010;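 active = mean inhibition across replicates above about 50%, limit read from the data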
SENP6 conf: SENP6 protease inhibitors, confirmation, biochemical, luminescence, single concentration; shares compounds with SENP7 inh; recombinant SENP6, Z-RLRGG-aminoluciferin luminescence; inhibition, % at 12.5 µM; actives 58% (n = 6,200)
SENP7 confirm: SENP7 protease inhibitors, retest, confirmation, biochemical, luminescence, single concentration | AID 488917, 2010 | shares compounds with SENP7 inh | recombinant SENP7, Z-RLRGG-aminoluciferin luminescence, 40 min | inhibition, % at 12.5 µM | actives 69% (n = 6,200)
Casp3 SENP sel: caspase-3 protease inhibitors, confirmation, selectivity assay for SENP inhibitor project, biochemical, single concentration; shares compounds with SENP7 inh; purified caspase-3, Z-DEVD-aminoluciferin luminescence, 60 min; inhibition, % at 12.5 µM; actives 60% (n = 6,200);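 active = mean inhibition above about 50%, limit read from the data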;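 also: plate controls were enzyme with DMSO for no effect and wells without caspase-3 for full effect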
Luc interf: counter-screen for SENP inhibitors: luminescence interference; actives 39% (n = 6,200); inhibition, % at 12.5 µM; Pre-incubated SENP8/Z-RLRGG-aminoluciferin, luciferase luminescence interference; shares compounds with SENP7 inh;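 active = mean inhibition above about 50% when retested at one dose, limit read from the data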;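 also: plate controls were DMSO wells with completed reaction for no effect and substrate without enzyme for full effect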
* marks the source's active call; other numbers are inactive results; i = inactive; . = no result shown. Only some compounds are listed: those with a hit (about 2.5% of all), similar ones and a draw of the others.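 The calls were made as follows, unless noted: active = mean inhibition above about 50% in the one-dose retest (limit read from the data); inactive = the rest.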

SMILES	SENP8 block-1	SENP1 FRET inh	SENP8 block-2	SENP7 inh	SENP6 block	SENP8 confirm	SENP6 conf	SENP7 confirm	Casp3 SENP sel	Luc interf
COc1ccc(C(=O)Nc2ccc(N3CCCC3)cc2)cc1OC	-10.6	-6.1	94.6*	19.3	94.4*	87.6*	97.8*	101.7*	97.8*	89.3*
Cc1cc(C)c2[nH]c(O)c(N=NC3=NC(=O)CS3)c2c1	38.4	1.6	5.7	-2.3	-6.6	.	.	.	.	.
CCOC(=O)c1ccc(NC(=O)c2cc3ccccc3o2)cc1	-9.9	-1.3	45.0	51.6*	60.4*	32.4	53.0*	59.5*	42.6	42.1
Cc1ccc(/C=C2\SC(=S)N(CCCC(=O)N3CCOCC3)C2=O)cc1	11.4	1.3	83.8*	84.3*	84.4*	90.2*	89.0*	96.9*	72.5*	74.6*
CCOC(=O)c1sc(NNC(=O)c2ccc(C)cc2)nc1C	5.2	-11.9	-3.9	-10.2	-18.4	.	.	.	.	.
O=c1[nH]nc(-c2n[nH]c(=O)o2)o1	-2.3	1.9	.	.	.	.	.	.	.	.
O=C(O)c1cc(/C=C/c2ccc(N3CCOCC3)c([N+](=O)[O-])c2)nc2ccccc12	-104.2	-22.2	52.6*	62.9*	76.8*	73.0*	68.3*	91.1*	81.0*	71.4*
COc1ccc2cc3cc(C(=O)N4CCN(C5CCCCC5)CC4)oc3nc2c1	-442.5	-3.4	-2.2	2.8	4.3	.	.	.	.	.
Cc1cccc(N=C2NC(=O)/C(=C\c3cccs3)S2)c1	1.0	4.1	5.7	0.9	49.0	.	.	.	.	.
O=C(Cc1ccc([N+](=O)[O-])cc1)N/N=C/c1ccc([N+](=O)[O-])o1	34.2	1.5	3.2	10.5	25.1	.	.	.	.	.
COc1cccc(/C=C/C(=O)OCC(=O)Nc2nnc(-c3ccccc3)o2)c1	-89.7	1.1	-4.4	2.1	-12.1	.	.	.	.	.
O=C(Cn1c(C(F)(F)F)nc2ccccc21)N=Nc1c(O)[nH]c2ccc(Br)cc12	4.2	3.6	8.3	-3.1	5.2	.	.	.	.	.
CCNC(=S)NNC(=O)c1cc(-c2ccc(OCC)cc2)nc2ccccc12	-280.4	3.6	93.8*	94.6*	93.5*	97.5*	98.2*	102.0*	97.7*	46.3
CSc1cccc(NC(=O)/C=C/c2ccccc2)c1	14.7	-0.1	16.2	49.3	50.6*	57.1*	53.9*	81.4*	28.3	65.4*
CC(C)(C)C(=O)OCc1nc(-c2ccc3c(c2)OCCO3)cs1	14.3	0.1	86.0*	88.4*	89.4*	89.8*	90.5*	70.9*	77.4*	59.2*
CCCC(=O)Nc1ccccc1NC(=O)c1ccc(OCC)cc1	14.2	4.5	0.7	-0.5	-3.5	.	.	.	.	.
c1cnc2ccc(-c3ccc4ncccc4c3)cc2c1	-112.1	1.4	55.4*	32.3	76.8*	72.2*	71.1*	87.3*	65.4*	75.5*
NNC(=O)c1cccc(COc2ccccc2Br)c1	23.9	-1.5	-1.5	13.7	6.1	.	.	.	.	.
CCN(CC)CCCNC1=C(Cl)C(=O)c2ccccc2C1=O	46.7*	-0.9	22.3	11.0	75.4*	41.1	66.8*	20.6	54.6*	3.1
